# Only some compounds are listed: those with a hit (about 2.2% of all), similar ones and a draw of the others.
# APP transl inh = APP translation inhibition; SH-SY5Y APP 5'UTR-luciferase reporter, luminescence; inhibition, % at 2 µM; actives 0.82% (n = 190,000);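 active = inhibition above a set limit, derived from the sample mean plus 3 SD, cut at about 45% in these data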
# BaF3 tox = counter-screen for JAK2V617F inhibitors: parental Ba/F3 viability inhibitors | inhibition, % at 5.6 µM | AID 1486 | CellTiter-Glo ATP luminescence | actives 1.1% (n = 220,000);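 active = inhibition above a per-campaign cutoff, the mean inhibition of all tested compounds plus 3 SD, cut at about 27% in these data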;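 note: 0% = DMSO wells and 100% = JAK Inhibitor I control wells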
# b-catenin transl = alters nuclear translocation of beta-catenin in HeLa cells; immunofluorescence imaging; nuclear translocation activity, % at 5 µM; actives 0.3% (n = 190,000);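 active = nuclear translocation activity above 50% at 5 µM, with a well cell count of 50 or more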;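 note: per-cell ratio of nuclear to cytoplasmic median beta-catenin stain intensity; plate controls were DMSO negative control for no effect and GSK-3 inhibitor IX positive control for full effect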
#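 Test system: human HeLa cells, native beta-catenin. Compound dosing: 5 µM primary single dose, 0.1% DMSO, 0.02–20 µM confirmation series. Incubation: compound exposure 24 h at 37°C. Detection: beta-catenin immunostaining with DAPI counterstain, 20x imaging, 6 fields/well. Read-out basis: Nuclear/cytoplasmic beta-catenin signal ratio, % activation.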
# Ba/F3 V617F tox = reduce viability of Ba/F3 cells dependent on JAK2V617F; inhibition, % at 5.6 µM; actives 1.1% (n = 220,000); Ba/F3 EpoR-JAK2V617F viability, ATP luminescence;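 active = inhibition above the campaign mean plus 3 SD over all tested compounds, cut at about 24% in these data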;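 note: cytokine-independent growth of Ba/F3 cells driven by EpoR plus mutant JAK2; 0% = DMSO-treated cells and 100% = JAK inhibitor I control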
# IEC-6 cytotox = IEC-6 cytotoxicity, counter-screen for KLF5 inhibitors | luminescence viability | inhibition, % at 5 µM | actives 0.78% (n = 290,000); in the data active = inhibition above about 22%;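 note: 0% = plate median of test compound wells and 100% = cytotoxic reference compound wells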
# MT stabilize HCS = microtubule stabilizers in HeLa cells. HeLa tubulin immunostaining HCS, 24 h; share of cells brighter than vehicle mean+2SD. AID 2205. % tubulin-high responders, % at 10 µM. actives 0.83% (n = 200,000);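 active = plate Z-score above 3 for both tubulin-high and condensed-nucleus cell shares, with cell loss under 80%, at 10 µM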;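 note: anti alpha tubulin signal scored within the nucleus-defined area of each cell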
# * = called active by the depositor; / = no result given.
SMILES,APP transl inh,BaF3 tox,b-catenin transl,Ba/F3 V617F tox,IEC-6 cytotox,MT stabilize HCS
Nc1ccccc1C#Cc1ccccc1,-119,35*,/,14,0,3
CSc1nc(O)c(/C=C2\C=Nc3ccccc32)[nH]1,-5,5,-1,-2,10,6
COc1ccc(/C=C2\Sc3ccc(C(=O)NCC4CCCO4)cc3N(C)C2=O)cc1 (stereo not given),/,/,/,/,1,/
Cc1nn(-c2ccccc2)c(Cl)c1/C=N/NC(=O)c1ccccc1F,/,1,-1,0,1,/
COc1ccc(N2C(=O)CC(Sc3nnc(-c4ccccc4)o3)C2=O)cc1 (stereo not given),46*,6,-7,0,-3,4
CC(=O)c1ccc(Nc2cc(C)nc3c(C)cc(C)cc23)cc1,89*,81*,124*,81*,73*,20*
COc1cc(/C=C(\C#N)c2[nH]nc(N)c2C#N)cc(OC)c1O,49*,6,/,-1,3,3
CN(C)c1cc[n+](CC(=O)c2ccc(-c3ccccc3)cc2)cc1,3,68*,3,99*,3,4
CC1=NN(C(N)=S)C(=O)C1N=Nc1ccc(O)cc1 (stereo not given),9,58*,-1,37*,7,1
Cc1ccc(-n2c(-c3ccc(Br)cc3)c[n+]3c2CCc2ccc4cccnc4c2-3)cc1,3,91*,0,97*,56*,5
Cc1cccc(CN2C(=O)N/C(=C/c3ccc(C)s3)C2=O)c1,28,7,67*,-2,1,53*
O=C(COc1cc2oc(=O)c3c(c2cc1Cl)CCC3)NCc1ccncc1,/,/,/,/,-2,/
Cc1nc2scc(-c3ccccc3)c2c(=O)n1N=C1C=CC(=O)C=C1,80*,-10,2,49*,9,3
C=CCOC(=O)C1=C(C)NC(SCC(N)=O)=C(C#N)C1c1ccc(C)cc1 (stereo not given),/,1,-3,-1,-4,/
O=C(N=C1SC2CS(=O)(=O)CC2N1c1ccccc1)C1CCCCC1 (stereo not given),/,/,/,/,-8,/
Cc1cc(C)c(S(=O)(=O)N2CCCC(C(=O)NCc3cccnc3)C2)c(C)c1 (stereo not given),/,/,/,/,2,/
CN(c1ccc(OCC(=O)N2CCN(c3ccc(F)cc3)CC2)cc1)S(=O)(=O)c1cccs1,-9,-1,0,-2,-3,3
Cc1ccc(-c2nn(-c3ccccc3)cc2C(=O)N2CCN(c3ccccn3)CC2)cc1,3,7,-2,1,-1,5
Cc1cc(=O)[nH]c(SCC(=O)Nc2nonc2C)n1,/,/,/,/,6,/
CCCCCN(C(=O)NC(=O)NC(C)CC)S(C)(=O)=O (stereo not given),3,89*,4,4,0,3
Cc1ccc(C(=O)CSc2nnc(-c3cccnc3)n2N)cc1,2,11,9,1,6,30*
COc1ccc(Nc2nc(-c3c(C)nc4ncccn34)cs2)cc1,94*,83*,56*,83*,86*,14*
O=[N+]([O-])c1ccc2nc(NS(=O)(=O)c3ccc(F)cc3)sc2c1,/,/,/,/,-3,/
CCC(C(=O)NC1CCCCC1)N(Cc1cccs1)C(=O)CCC(=O)Nc1cc(C)on1 (stereo not given),/,/,/,/,11,/
Cc1cccc(CNC(=O)C2CCC(=O)N(Cc3ccccc3F)C2)n1 (stereo not given),/,/,/,/,6,/
SMILES,APP transl inh,BaF3 tox,b-catenin transl,Ba/F3 V617F tox,IEC-6 cytotox,MT stabilize HCS
Cn1c(CSc2nc3ccccc3n2C)nc2ccccc21,-22,2,0,-3,7,2
Cc1nc(NC(=O)/C=C/c2ccco2)sc1C,-96,8,-3,2,6,16*
CCCCCOc1ccc(C(=O)NCC(=O)NCC(=O)OCC)cc1,-6,-1,9,-6,11,36*
Nc1c(C(=O)NC2CC2)sc2nc3c(c(-c4ccco4)c12)CC/C3=C/c1ccco1,51*,1,4,-5,-19,2
COc1ccc(N2CC(O)(c3ccc(C)cc3)[N+]3=C2CCCC3)cc1 (stereo not given),8,50*,-1,45*,5,1
CCCCc1c(CCC)c(=N)c2ccccc2n1C,7,68*,0,76*,0,3
CC1SCC(NC(=O)c2ccc(Cl)cc2)CS1 (stereo not given),/,46*,0,-3,8,/
CN(C)CCCN(C(=O)CCOc1ccccc1)c1nc2ccc(F)cc2s1,33,8,-1,26*,1,3
C#CCOC(=O)Nc1cccn(Cc2c(Cl)cccc2Cl)c1=O,-4,15,6,2,5,51*
CC1c2ccccc2N(NC(=O)Cc2ccccc2)C1C (stereo not given),/,2,-1,3,16,/
CCOC(=O)C1=C(C)OC(N)=C(C#N)C1c1cc(OC)c2c(c1)OCO2 (stereo not given),8,5,-3,-2,-6,6
c1ccc(-c2c[n+]3c(n2-c2ccccc2)CCC3)cc1,/,65*,0,71*,-4,/
COc1ccc(/C=C/C(=O)c2cc(Br)ccc2OC(=O)c2ccco2)cc1OC,87*,5,29,4,0,4
O=C(Nc1ccc(NC(=O)c2ccco2)c(Cl)c1)c1ccccc1,-45,4,0,-4,-4,3
COc1ccccc1N1CCN(c2ccc3ccccc3n2)CC1,/,/,/,/,6,/
CCOc1ccc(Nc2nc(Cc3nnc(SCC(=O)NCc4ccco4)n3CC)cs2)cc1,-13,6,148*,5,-7,16
CCOc1ccc(CNC(=O)C2Cc3cc(S(=O)(=O)N4CCCC4)ccc3N2C(C)=O)cc1 (stereo not given),/,/,/,/,-3,/
CCCCCCCNC1=CC(=O)CC(c2ccccc2)C1 (stereo not given),-11,36*,16,28*,-1,12*
CCc1cn([C@H]2C[C@H](O)[C@@H](CO)O2)c(=O)[nH]c1=O,15,6,-5,4,2,1
N#Cc1ccc(/C=N/NC(=O)c2cc(-c3cccs3)nc3ccccc23)cc1,15,3,116*,-3,8,17*
Cc1nn2cc(-c3cccc(Cl)c3)cnc2c1Cl,-78,4,70*,2,3,20*
CC1(C)CC(N2CCOCC2)=CC(=[N+]2CCOCC2)C1,-6,5,-2,-2,-4,2
CCN(c1ccc(OC)cc1)S(=O)(=O)c1ccc(-c2cc(C)no2)s1,/,/,/,/,7,/
CCOC(=O)c1c2ccc(OCC(=O)N/N=C/c3ccccc3C(F)(F)F)cc2n2ccccc12,7,1,-7,0,0,33*
CCc1ccc(OCCSc2nc3ccccc3n2CC(=O)O)cc1,/,/,/,/,1,/
COc1ccc(CNC(=O)Cn2nc(C)c3c(C)n(-c4ccc(C)cc4)nc3c2=O)cc1OC,/,/,/,/,12,/
